Measurements from ChEMBL document CHEMBL1150162, “Antimicrobial activities of naphthazarins from Arnebia euchroma” (2002).
Converted amounts (≈) assume the structure as drawn. The source made the active and inactive calls. The calls are words filed in the database; no cut-off is given here.

Columns and labels:
HeLa = assay: Cytotoxicity against human HeLa cells after 48 hrs by MTT assay; assay type: functional; details: read-out: CD50 (the source's name)
How it was run: (§1)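 Cells seeded at 5 × 10^3 per well, grown 24 h, then given 2-fold dilutions of sample for 48 h. Medium replaced with serum-free medium, MTT added (5 mg/mL stock) for 2 h at 37 °C, formazan dissolved in DMSO, OD read at 550 nm. CD50 is the concentration giving 50% reduction in net cell increase. Quadruplicate, repeated at least twice.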

Enterococcus faecium [1] = assay: Antibacterial activity against vancomycin-resistant Enterococcus faecium F935 expressing VanA after 24 hrs by broth microdilution method; assay type: functional; details: F935, 24 h
How it was run: (§2)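 2-fold serial dilutions of test agent in LB broth, DMSO under 5% final. Inoculum about 5 × 10^5 CFU/mL, confirmed by LB agar plating. Incubated 24 h at 35 °C in ambient air. MIC is the lowest concentration with no visible growth. Three repeats; oxacillin, vancomycin and chloramphenicol as positive controls.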

Staphylococcus aureus [2] = assay: Antibacterial activity against methicillin-resistant Staphylococcus aureus 8-8S after 48 hrs by broth microdilution method; assay type: functional
Enterococcus faecalis [3] = assay: Antibacterial activity against Enterococcus faecalis after 48 hrs by broth microdilution method; assay type: functional
Staphylococcus aureus [4] = assay: Antibacterial activity against methicillin-resistant Staphylococcus aureus 8-8S after 24 hrs by broth microdilution method; assay type: functional
How it was run: as §2, with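 “in […]” for “in LB”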

Enterococcus faecalis [5] = assay: Antibacterial activity against vancomycin-resistant Enterococcus faecalis CKU-17 expressing VanB after 24 hrs by broth microdilution method; assay type: functional; details: CKU-17, 24 h; how it was run: as §2
OVCAR-3 = assay: Cytotoxicity against human OVCAR-3 cells after 48 hrs by MTT assay; assay type: functional; details: OVCAR-3, 48 h, read-out: CD50 (the source's name); how it was run: as §1
Staphylococcus aureus [6] = assay: Antibacterial activity against Staphylococcus aureus after 24 hrs by broth microdilution method; assay type: functional
How it was run: as §2, with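 “in […]” for “in LB”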

Escherichia coli = assay: Antibacterial activity against Escherichia coli up to 100 ug/mL after 24 hrs by broth microdilution method; assay type: functional, organism-based
How it was run: (§3)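 Broth microdilution with 2-fold serial dilutions in LB broth, compounds from DMSO stocks (DMSO below 5% final), inoculum about 5 × 10^5 CFU/mL. Incubated 24 h at 35 °C in ambient air. MIC is the lowest concentration with no visible growth. Experiments repeated three times.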

Pseudomonas aeruginosa = assay: Antibacterial activity against Pseudomonas aeruginosa up to 100 ug/mL after 24 hrs by broth microdilution method; assay type: functional, organism-based; how it was run: as §3
Enterococcus faecalis [7] = assay: Ratio of MBC to MIC for Enterococcus faecalis; assay type: functional
Enterococcus faecalis [8] = assay: Antibacterial activity against Enterococcus faecalis after 24 hrs by broth microdilution method; assay type: functional; how it was run: as §2
Enterococcus faecium [9] = assay: Ratio of MBC to MIC for vancomycin-resistant Enterococcus faecium F935 expressing VanA; assay type: functional
Enterococcus faecalis [10] = assay: Antibacterial activity against vancomycin-resistant Enterococcus faecalis CKU-17 expressing VanB after 48 hrs by broth microdilution method; assay type: functional
Staphylococcus aureus [11] = assay: Antibacterial activity against Staphylococcus aureus after 48 hrs by broth microdilution method; assay type: functional
HepG2 = assay: Cytotoxicity against human HepG2 cells after 48 hrs by MTT assay; assay type: functional; details: HepG2, 48 h, read-out: CD50 (the source's name); how it was run: as §1
Enterococcus faecium [12] = assay: Antibacterial activity against vancomycin-resistant Enterococcus faecium F935 expressing VanA after 48 hrs by broth microdilution method; assay type: functional
Staphylococcus aureus [13] = assay: Ratio of MBC to MIC for Staphylococcus aureus; assay type: functional

Row | Compound | CC50 (HeLa) [µg/mL] | MIC (Enterococcus faecium [1]) [µg/mL] | MBC (Staphylococcus aureus [2]) | MBC (Enterococcus faecalis [3]) | MIC (Staphylococcus aureus [4]) [µg/mL] | MIC (Enterococcus faecalis [5]) [µg/mL] | CC50 (OVCAR-3) [µg/mL] | MIC (Staphylococcus aureus [6]) [µg/mL] | Activity (Escherichia coli) | Activity (Pseudomonas aeruginosa) | Ratio (Enterococcus faecalis [7]) | MIC (Enterococcus faecalis [8]) [µg/mL] | Ratio (Enterococcus faecium [9]) | MBC (Enterococcus faecalis [10]; CKU-17, 48 h) [µg/mL] | MBC (Staphylococcus aureus [11]) [µg/mL] | CC50 (HepG2) [µg/mL] | MBC (Enterococcus faecium [12]; F935, 48 h) [µg/mL] | Ratio (Staphylococcus aureus [13]) | MBC (Enterococcus faecalis [10]) | MBC (Enterococcus faecium [12])
1 | CC[C@H](C)C(=O)O[C@@H](CC=C(C)C)C1=CC(=O)c2c(O)ccc(O)c2C1=O | 0.8 (≈ 2.15 µM) | 1.56 (≈ 4.19 µM) | 1.56 µg/mL (≈ 4.19 µM) | 3.13 µg/mL (≈ 8.4 µM) | 1.56 (≈ 4.19 µM) | 1.56 (≈ 4.19 µM) | 0.6 (≈ 1.61 µM) | 0.78 (≈ 2.09 µM) | inactive | inactive | <=2 | 1.56 (≈ 4.19 µM) | <=2 | 3.13 (≈ 8.4 µM) | 0.78 (≈ 2.09 µM) | 0.6 (≈ 1.61 µM) | 3.13 (≈ 8.4 µM) | <=2 |  | 
2 | CC[C@@H](C)C(=O)O[C@@H](CC=C(C)C)C1=CC(=O)c2c(O)ccc(O)c2C1=O | 3.9 (≈ 10.5 µM) | 3.13 (≈ 8.4 µM) | 3.13 µg/mL (≈ 8.4 µM) | 6.25 µg/mL (≈ 16.8 µM) | 3.13 (≈ 8.4 µM) | 3.13 (≈ 8.4 µM) | 1.7 (≈ 4.56 µM) | 1.56 (≈ 4.19 µM) | inactive | inactive | <=2 | 3.13 (≈ 8.4 µM) | <=2 | 6.25 (≈ 16.8 µM) | 1.56 (≈ 4.19 µM) | 5 (≈ 13.4 µM) | 6.25 (≈ 16.8 µM) | <=2 |  | 
3 | CC(C)=CC[C@H](OC(=O)/C=C/c1ccc2c(c1)OCO2)C1=CC(=O)c2c(O)ccc(O)c2C1=O | 1.5 (≈ 3.24 µM) | 50 (≈ 108 µM) | 50 µg/mL (≈ 108 µM) | > 100 µg/mL | 50 (≈ 108 µM) | 50 (≈ 108 µM) | 1 (≈ 2.16 µM) | 50 (≈ 108 µM) | inactive | inactive |  | 100 (≈ 216 µM) |  | 50 (≈ 108 µM) | 100 (≈ 216 µM) | 2.1 (≈ 4.54 µM) | 50 (≈ 108 µM) |  |  | 
4 | CC(C)=CC[C@H](OC(=O)C=C(C)C)C1=CC(=O)c2c(O)ccc(O)c2C1=O | 1.8 (≈ 4.86 µM) | 3.13 (≈ 8.45 µM) | 3.13 µg/mL (≈ 8.45 µM) | 3.13 µg/mL (≈ 8.45 µM) | 1.56 (≈ 4.21 µM) | 3.13 (≈ 8.45 µM) | 1.6 (≈ 4.32 µM) | 1.56 (≈ 4.21 µM) | inactive | inactive | <=2 | 3.13 (≈ 8.45 µM) | <=2 | 3.13 (≈ 8.45 µM) | 1.56 (≈ 4.21 µM) | 2.6 (≈ 7.02 µM) | 3.13 (≈ 8.45 µM) | <=2 |  | 
5 | CC(=O)O[C@H](CC=C(C)C)C1=CC(=O)c2c(O)ccc(O)c2C1=O [ACETYLSHIKONIN] |  | 6.25 (≈ 18.9 µM) | 1.56 µg/mL (≈ 4.72 µM) | 3.13 µg/mL (≈ 9.48 µM) | 1.56 (≈ 4.72 µM) | 6.25 (≈ 18.9 µM) |  | 1.56 (≈ 4.72 µM) | inactive | inactive | <=2 | 3.13 (≈ 9.48 µM) | <=2 | 6.25 (≈ 18.9 µM) | 1.56 (≈ 4.72 µM) |  | 6.25 (≈ 18.9 µM) | <=2 |  | 
6 | CC(C)=CC[C@H](O)C1=CC(=O)c2c(O)ccc(O)c2C1=O [ALKANNIN] | 0.8 (≈ 2.77 µM) | 50 (≈ 173 µM) | 12.5 µg/mL (≈ 43.4 µM) | 50 µg/mL (≈ 173 µM) | 6.25 (≈ 21.7 µM) | 25 (≈ 86.7 µM) | 0.8 (≈ 2.77 µM) | 6.25 (≈ 21.7 µM) | inactive | inactive | <=2 | 50 (≈ 173 µM) | <=2 | 50 (≈ 173 µM) | 12.5 (≈ 43.4 µM) | 1 (≈ 3.47 µM) | 50 (≈ 173 µM) | <=2 |  | 
7 | O=C(N[C@H](CO)[C@H](O)c1ccc([N+](=O)[O-])cc1)C(Cl)Cl [CHLORAMPHENICOL] |  | 6.25 (≈ 19.3 µM) |  | inactive |  | 6.25 (≈ 19.3 µM) |  |  |  |  |  | 6.25 (≈ 19.3 µM) |  |  |  |  |  |  | inactive | inactive
8 | CC(C)=CC[C@H](OC(=O)/C=C/c1ccccc1)C1=CC(=O)c2c(O)ccc(O)c2C1=O [CINNAMOYL ALKANNIN] | 3.6 (≈ 8.6 µM) | 25 (≈ 59.7 µM) | > 100 µg/mL | > 100 µg/mL | 50 (≈ 119 µM) | 25 (≈ 59.7 µM) | 2.4 (≈ 5.74 µM) | 50 (≈ 119 µM) | inactive | inactive |  | 100 (≈ 239 µM) |  | 100 (≈ 239 µM) | 100 (≈ 239 µM) | 3.8 (≈ 9.08 µM) | 100 (≈ 239 µM) |  |  | 
9 | CC(C)=CC[C@H](OC(=O)C(C)C)C1=CC(=O)c2c(O)ccc(O)c2C1=O [ISOBUTYLALKANNIN] | 5.4 (≈ 15.1 µM) | 3.13 (≈ 8.73 µM) | 3.13 µg/mL (≈ 8.73 µM) | 3.13 µg/mL (≈ 8.73 µM) | 1.56 (≈ 4.35 µM) | 3.13 (≈ 8.73 µM) | 2 (≈ 5.58 µM) | 1.56 (≈ 4.35 µM) | inactive | inactive | <=2 | 3.13 (≈ 8.73 µM) | <=2 | 6.25 (≈ 17.4 µM) | 1.56 (≈ 4.35 µM) | 4 (≈ 11.2 µM) | 3.13 (≈ 8.73 µM) | <=2 |  | 
10 | Cc1onc(-c2ccccc2)c1C(=O)N[C@@H]1C(=O)N2[C@@H]1SC(C)(C)[C@@H]2C(=O)O [OXACILLIN] |  | > 100 | inactive | 50 µg/mL (≈ 125 µM) | > 100 | > 100 |  | 0.39 (≈ 0.971 µM) |  |  |  | 25 (≈ 62.3 µM) |  |  | 0.39 (≈ 0.971 µM) |  |  |  | inactive | inactive
11 | CC(C)=CC[C@@H](O)C1=CC(=O)c2c(O)ccc(O)c2C1=O [SHIKONIN] |  | 50 (≈ 173 µM) | 12.5 µg/mL (≈ 43.4 µM) | 50 µg/mL (≈ 173 µM) | 6.25 (≈ 21.7 µM) | 25 (≈ 86.7 µM) |  | 6.25 (≈ 21.7 µM) | inactive | inactive | <=2 | 50 (≈ 173 µM) | <=2 | 50 (≈ 173 µM) | 12.5 (≈ 43.4 µM) |  | 50 (≈ 173 µM) | <=2 |  | 
12 | CN[C@H](CC(C)C)C(=O)N[C@H]1C(=O)N[C@@H](CC(N)=O)C(=O)N[C@H]2C(=O)N[C@H]3C(=O)N[C@H](C(=O)N[C@H](C(=O)O)c4cc(O)cc(O)c4-c4cc3ccc4O)[C@H](O)c3ccc(c(Cl)c3)Oc3cc2cc(c3O[C@@H]2O[C@H](CO)[C@@H](O)[C@H](O)[C@H]2O[C@H]2C[C@](C)(N)[C@H](O)[C@H](C)O2)Oc2ccc(cc2Cl)[C@H]1O [VANCOMYCIN] |  | > 100 | 1.56 µg/mL (≈ 1.08 µM) | inactive | 1.56 (≈ 1.08 µM) | > 100 |  | 1.56 (≈ 1.08 µM) |  |  |  | 3.13 (≈ 2.16 µM) |  |  | 1.56 (≈ 1.08 µM) |  |  |  | inactive | inactive
